Results reported in ChEMBL document CHEMBL1148810, “Design, synthesis, and preliminary pharmacological evaluation of new quinoline derivatives as nicotinic ligands” (J Med Chem, 2007).
The source made the active and inactive calls.

How the values were obtained:
[1] = test system: Mus musculus; assay: Analgesic activity in mouse at 5 mg/kg, ip by hot plate test […]; assay type: functional, organism-based; set-up: dose 5 mg/kg
How it was run: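 Mice were placed on a stainless steel surface held at 52.5 ± 0.1 °C, and dosing was i.p. at 5 mg/kg. Paw-licking latency (s) was timed by stopwatch before and 15, 30, 45 and 60 min after dosing. Mice with pretest scores below 12 or above 18 s were excluded, and the cutoff was 45 s. Ten mice per group; mean ± SEM.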

[2] = biological target: T1, Neuronal acetylcholine receptor; alpha4/beta2 (Rattus norvegicus, UniProt P09483+P12390); assay: Displacement of [3H]cytisine from alpha-4-beta-2 nAChR in rat cerebral cortex; assay type: tissue-based
T1 sequence (P09483 whole entry): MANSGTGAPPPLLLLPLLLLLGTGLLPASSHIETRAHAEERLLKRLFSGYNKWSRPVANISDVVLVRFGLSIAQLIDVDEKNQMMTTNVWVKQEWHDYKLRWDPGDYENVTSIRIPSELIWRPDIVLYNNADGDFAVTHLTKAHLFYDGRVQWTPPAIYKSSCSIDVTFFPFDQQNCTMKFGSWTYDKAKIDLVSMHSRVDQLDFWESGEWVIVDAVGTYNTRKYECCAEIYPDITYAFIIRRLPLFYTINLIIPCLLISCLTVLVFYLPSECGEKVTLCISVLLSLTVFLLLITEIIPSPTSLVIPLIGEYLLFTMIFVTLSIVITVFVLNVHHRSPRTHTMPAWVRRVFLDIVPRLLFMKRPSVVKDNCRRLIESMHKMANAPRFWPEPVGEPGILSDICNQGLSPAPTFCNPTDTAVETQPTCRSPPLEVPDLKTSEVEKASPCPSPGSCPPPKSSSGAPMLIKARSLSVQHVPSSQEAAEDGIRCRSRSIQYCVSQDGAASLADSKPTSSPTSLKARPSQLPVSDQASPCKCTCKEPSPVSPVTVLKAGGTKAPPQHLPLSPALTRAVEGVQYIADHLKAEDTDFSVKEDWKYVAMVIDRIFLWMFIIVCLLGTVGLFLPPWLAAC
T1 sequence (P12390 whole entry): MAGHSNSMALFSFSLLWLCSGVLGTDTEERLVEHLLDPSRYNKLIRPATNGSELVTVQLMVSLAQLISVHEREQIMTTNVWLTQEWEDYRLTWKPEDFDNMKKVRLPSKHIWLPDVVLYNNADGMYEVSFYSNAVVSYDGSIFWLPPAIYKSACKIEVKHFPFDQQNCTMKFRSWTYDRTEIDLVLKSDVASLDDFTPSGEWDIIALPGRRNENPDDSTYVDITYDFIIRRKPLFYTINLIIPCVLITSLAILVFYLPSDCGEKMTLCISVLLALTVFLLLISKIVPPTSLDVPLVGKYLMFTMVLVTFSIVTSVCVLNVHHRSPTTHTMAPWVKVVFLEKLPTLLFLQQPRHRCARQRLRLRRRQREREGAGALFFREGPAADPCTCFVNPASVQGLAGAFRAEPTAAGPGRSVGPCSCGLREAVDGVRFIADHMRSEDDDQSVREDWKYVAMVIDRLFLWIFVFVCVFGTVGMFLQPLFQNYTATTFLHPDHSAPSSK
How it was run: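 Rat cerebral cortex membranes labelled with [³H]-cytisine, which marks α4β2* receptors. Compounds were tested for displacement up to 10 µM, with amines used as oxalate salts. Ki values were determined.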

[3] = biological target: Neuronal acetylcholine receptor subunit alpha-7 (Rattus norvegicus, UniProt Q05941); assay: Displacement of [3H]alpha-bungarotoxin from alpha-7 nAChR in rat cerebral cortex; assay type: tissue-based
Chain of Neuronal acetylcholine receptor subunit alpha-7 (Q05941 whole entry): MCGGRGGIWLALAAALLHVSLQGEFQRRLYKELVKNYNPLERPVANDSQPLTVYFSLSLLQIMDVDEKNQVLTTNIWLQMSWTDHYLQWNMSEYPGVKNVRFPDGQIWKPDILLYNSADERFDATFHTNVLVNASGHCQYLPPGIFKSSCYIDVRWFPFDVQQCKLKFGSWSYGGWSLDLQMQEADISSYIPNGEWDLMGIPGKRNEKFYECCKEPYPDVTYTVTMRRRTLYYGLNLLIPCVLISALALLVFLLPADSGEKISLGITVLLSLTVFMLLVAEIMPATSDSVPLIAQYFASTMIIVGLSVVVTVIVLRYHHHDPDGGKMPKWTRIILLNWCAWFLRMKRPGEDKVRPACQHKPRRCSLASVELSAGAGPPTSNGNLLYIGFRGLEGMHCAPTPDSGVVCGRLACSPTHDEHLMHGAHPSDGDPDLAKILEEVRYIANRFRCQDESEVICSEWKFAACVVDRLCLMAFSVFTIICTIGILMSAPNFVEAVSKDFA

[4] = biological target: T1, Neuronal acetylcholine receptor; alpha4/beta2; assay: Displacement of [3H]epibatidine from alpha-4-beta-2 nAChR in rat cerebral cortex; assay type: tissue-based
How it was run: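 Rat cerebral cortex was used in competition binding against [³H]-epibatidine, with amines tested as oxalate salts. Ki values were derived, and subtype selectivity was taken from comparison with Ki values obtained on the same tissue.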

| Compound | Activity [1] | Ki [2] | Ki [3] | Ki [4] |
| --- | --- | --- | --- | --- |
| C[N+]1(C)CCCC1c1ccc2ncccc2c1 (racemic) | Dose-dependent effect | 45 nM | – | – |
| C[N+]1(C)CCC[C@@H]1c1ccc2ncccc2c1 | – | 220 nM | 90 nM | 1400 nM |
| C[N+]1(C)CCC[C@H]1c1ccc2ncccc2c1 | Active | 16 nM | 1570 nM | 42 nM |
| CN1CCCC1c1ccc2ncccc2c1 (racemic) | Dose-dependent effect | 132 nM | – | – |
| CN1CCC[C@H]1c1ccc2ncccc2c1 | – | 90 nM | 42000 nM | 124 nM |
| CN1CCC[C@@H]1c1ccc2ncccc2c1 | – | 1950 nM | 8100 nM | 2100 nM |
| C[N+](C)(C)CCC#Cc1ccc2ncccc2c1 | – | – | 142 nM | 6800 nM |
